Hits are enriched below; roughly 2% of the tested compounds scored in any of these assays.
Rpn11 block: Rpn11 (PSMD14) deubiquitinase inhibitors, primary screen, biochemical, fluorescence polarization, uHTS | 26S proteasome non-ATPase regulatory subunit 14 (Homo sapiens), O00487 | human 26S proteasome, Ub4-pepOG fluorescence polarization; 20S core pre-blocked with epoxomicin | inhibition, % at 20 µM | hit rate 0.59% among 360,000;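 active = inhibition at 20 µM, scaled to each plate's controls, above about 33%, limit read from the data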
Target sequence (O00487 whole entry, looked up): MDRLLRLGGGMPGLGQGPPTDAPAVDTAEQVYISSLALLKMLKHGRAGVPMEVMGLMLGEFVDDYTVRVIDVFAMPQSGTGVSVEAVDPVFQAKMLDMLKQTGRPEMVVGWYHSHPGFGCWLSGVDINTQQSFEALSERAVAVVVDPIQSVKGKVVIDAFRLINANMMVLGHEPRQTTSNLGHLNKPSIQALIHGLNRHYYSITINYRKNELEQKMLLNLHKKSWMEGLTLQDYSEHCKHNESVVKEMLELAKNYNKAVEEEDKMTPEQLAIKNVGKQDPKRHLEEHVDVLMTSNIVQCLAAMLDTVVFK
LMPTP inh: LMPTP phosphatase inhibitors, primary screen, biochemical, fluorescence intensity, uHTS; recombinant LMPTP-A, OMFP fluorogenic substrate; inhibition, % at 20 µM; Low molecular weight phosphotyrosine protein phosphatase (Homo sapiens), P24666; hit rate 0.22% among 360,000;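 active = compounds that cut the enzyme signal by at least half of the control window in the single-dose screen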;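 also: plate controls were DMSO wells with enzyme plus substrate for no effect and substrate without enzyme for full effect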
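Assay system: LMPTP-A, protein tyrosine phosphatase of low molecular weight / Medium: pH 6.0 Bis-Tris buffer with DTT and Triton X-100 / Schedule: 50 min enzyme reaction at room temperature, protected from light / Measured by: endpoint fluorescence intensity from OMFP dephosphorylation / Read-out basis: % inhibition relative to no-enzyme and uninhibited control wells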
DNMT1 block: human DNMT1 methyltransferase inhibitors, primary screen, biochemical, molecular beacon, fluorescence, HinP1I cleavage, uHTS; DNA (cytosine-5)-methyltransferase 1 (Homo sapiens), P26358; inhibition (reported as % activation of signal), % at 10 µM; hit rate 0.83% among 360,000; AID 588458, 2011; in the data active = inhibition above about 50%
STEP inh: STEP phosphatase inhibitors, primary screen, biochemical, fluorescence intensity, uHTS; recombinant STEP, OMFP fluorogenic substrate; Tyrosine-protein phosphatase non-receptor type 5 (Homo sapiens), P54829; hit rate 0.25% among 360,000; inhibition, % at 20 µM;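 active = inhibition at 20 µM, scaled per plate between control wells, above about 37%, limit read from the data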;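 also: 0% = DMSO with enzyme and substrate and 100% = substrate only without enzyme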
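Assay system: isolated STEP enzyme / Timing: 20 min at room temperature, dark / Doses: 20 µM, 1% DMSO / Technique: fluorescence intensity, excitation 480 nm, emission 540 nm / Reagent: fluorogenic phosphatase substrate OMFP at 25 µM final / Measure: percent inhibition scaled to no-enzyme and uninhibited-enzyme controls, plate-pattern corrected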
Scp1 inh: Scp-1 phosphatase inhibitors, primary screen, biochemical, colorimetric, uHTS | Carboxy-terminal domain RNA polymerase II polypeptide A small phosphatase 1 (Homo … | Recombinant Scp1, phosphopeptide, malachite green phosphate absorbance | inhibition, % at 20 µM | hit rate 0.88% among 340,000;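 active = inhibition above about 50% at 20 µM, limit read from the data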;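 also: plate controls were DMSO wells with enzyme for no effect and wells lacking enzyme for full effect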
Target sequence (Q9GZU7 76-261 limits assumed): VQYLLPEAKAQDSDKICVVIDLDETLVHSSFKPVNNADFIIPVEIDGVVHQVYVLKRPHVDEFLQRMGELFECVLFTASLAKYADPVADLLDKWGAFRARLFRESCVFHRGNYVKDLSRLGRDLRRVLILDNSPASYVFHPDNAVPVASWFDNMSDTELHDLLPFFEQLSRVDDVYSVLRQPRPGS
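Incubation: 45 min enzyme reaction at room temperature / System: truncated SCP-1 phosphatase (76-261aa) / Reagent: Phospho 17-mer peptide substrate / Buffer or medium: Acidic Tris acetate buffer with magnesium and detergent / Signal: absorbance at 630 nm / Doses: one concentration, 20 µM, with 1.0% DMSO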
The depositor's hits bear a star.

Screening CN(C)S(=O)(=O)c1cccc(NC(=S)N/N=C/c2ccc(O)c(O)c2O)c1 returned Rpn11 block 18, LMPTP inh 61*, DNMT1 block -6, STEP inh 11 and Scp1 inh -14.
`Cc1noc(C)c1S(=O)(=O)Nc1ccc2c(c1)C(=O)N([C@H](C)CO)C[C@H](C)[C@@H](CN(C)C(=O)NC(C)C)O2` gave Rpn11 block -1, LMPTP inh -3, DNMT1 block 12, STEP inh 1 and Scp1 inh 85*.
For CCOC(=O)N1CCc2c(sc(NC(=O)c3ccc(S(=O)(=O)N4CCCC4)cc3)c2C#N)C1 the results were Rpn11 block 50*, LMPTP inh 1, DNMT1 block -9, STEP inh -2 and Scp1 inh -8.
`CNC(=S)N/N=C/c1ccc(-c2ccc(Cl)c([N+](=O)[O-])c2)o1` gave Rpn11 block 0, LMPTP inh 4, DNMT1 block -3, STEP inh 3 and Scp1 inh -3.
O=C(Nc1cccc(-c2cn3ccccc3n2)c1)c1cc2ccccc2oc1=O was read as Rpn11 block 12, LMPTP inh 75*, DNMT1 block 43, STEP inh 81* and Scp1 inh 3.
`Cc1cccc(CNC(=O)c2sc(=O)n(Cc3ccc(S(C)(=O)=O)cc3)c2C)c1` gave Rpn11 block 4, LMPTP inh 0, DNMT1 block -1 and STEP inh -2.
CCOC(=O)/C(=N\Nc1ncnc2ccccc12)c1ccc(C)cc1 was read as Rpn11 block 21, LMPTP inh 3, DNMT1 block -1, STEP inh 0 and Scp1 inh 7.
`Cc1ccc(NC(=O)CSCC(=O)Nc2cc(S(=O)(=O)N3CCOCC3)ccc2OC(C)C)cc1` gave Rpn11 block 1, LMPTP inh -2, DNMT1 block 1, STEP inh 0 and Scp1 inh -1.
`O=C(OCC(=O)c1ccc[nH]1)c1cncc(Br)c1` gave Rpn11 block 1, LMPTP inh 1, DNMT1 block 16, STEP inh -5 and Scp1 inh 3.
Screening c1ccc(CN2CCC(N3CCC(N4CCCCCC4)CC3)CC2)cc1 returned Rpn11 block 3, LMPTP inh -6, DNMT1 block -5, STEP inh 0 and Scp1 inh -12.
For COC(=O)c1ccc(N)c(N=CC2=C(O)CC(C)(C)CC2=O)c1 the results were LMPTP inh -1, DNMT1 block -8, STEP inh 0 and Scp1 inh -30.
For COc1ccc(CCn2c(NN)nc3c2c(=O)[nH]c(=O)n3C)cc1 the results were Rpn11 block -2, LMPTP inh 7, DNMT1 block 75*, STEP inh 28 and Scp1 inh 20.
`Cc1ccc(NS(=O)(=O)c2cc([N+](=O)[O-])ccc2NNC(=S)Nc2cc(C)ccc2C)c(C)c1` gave Rpn11 block 30, LMPTP inh 6, DNMT1 block -44, STEP inh -2 and Scp1 inh -8.
For S=C1NCN(C2CCCCC2)CN1c1ccccc1 the results were Rpn11 block -4, LMPTP inh 2, DNMT1 block 1, STEP inh 0 and Scp1 inh -11.
Screening CCOc1ccc(Br)cc1/C=N/O returned Rpn11 block 10, LMPTP inh 0, DNMT1 block 3, STEP inh 4 and Scp1 inh -2.
Screening COc1ccc(/C=C/C(=O)NCC(=O)N/N=C(/CCC(=O)O)c2ccccc2)cc1 returned Rpn11 block -3, LMPTP inh 0, DNMT1 block 1, STEP inh -3 and Scp1 inh -2.
O=c1cc2oc3cc(O)c(O)cc3c(-c3ccccc3[N+](=O)[O-])c-2cc1O was read as Rpn11 block 2, LMPTP inh 90*, DNMT1 block -5, STEP inh 22 and Scp1 inh 5.
Screening O=[N+]([O-])c1ccc(Cl)cc1Sc1nc2ccccc2o1 returned Rpn11 block -15, LMPTP inh 3, DNMT1 block 7, STEP inh 3 and Scp1 inh -10.
Screening N=c1c2c(-c3ccccc3)c(-c3ccccc3)n(Cc3ccccc3)c2ncn1CCCn1ccnc1 returned Rpn11 block 1, LMPTP inh 57*, DNMT1 block 3, STEP inh 3 and Scp1 inh 29.
`CN(C)S(=O)(=O)c1ccc(C(=O)OCc2nnc(-c3ccccc3)o2)cc1` gave Rpn11 block 0, LMPTP inh 0, DNMT1 block 0, STEP inh -1 and Scp1 inh -5.
O=C(O)c1ccc(N=Nc2c(O)[nH]c3cc(Cl)ccc23)cc1 was read as Rpn11 block 44*, LMPTP inh 5, DNMT1 block 2, STEP inh 9 and Scp1 inh 56*.
`Cn1c(SCC(=O)Nc2ccc3nc(SCC(=O)N4CCCC4)sc3c2)nnc1-c1ccc(N)cc1` gave Rpn11 block -10, LMPTP inh 31, DNMT1 block 24, STEP inh 6 and Scp1 inh 65*.
COc1ccc(CCn2c(=N)c(C(=O)NCc3ccco3)cc3c(=O)n4ccccc4nc32)cc1 was read as Rpn11 block 2, LMPTP inh 60*, DNMT1 block 35, STEP inh 7 and Scp1 inh 15.
Screening O=C(Cn1nnc(-c2ccccc2)n1)NNC(=O)c1ccccc1 returned Rpn11 block 2, LMPTP inh -1, DNMT1 block 3, STEP inh 0 and Scp1 inh 0.
`CC(=O)OCC1=C(C(=O)O)N2C(=O)C(NC(=O)COc3ccc(F)cc3)C2SC1` (stereo unspecified) gave Rpn11 block 4, LMPTP inh 0, DNMT1 block 25, STEP inh 4 and Scp1 inh 54*.
For CC1(C)CC(Cc2cccc(C(F)(F)F)c2)N(C(=O)OC(C)(C)C)C1 (stereo unspecified) the results were Rpn11 block -4, LMPTP inh 0, DNMT1 block -2 and STEP inh 1.
`COC1=CC(=O)c2c(ccc3ncnc(N)c23)C1=O` gave Rpn11 block 1, LMPTP inh 9, DNMT1 block 103*, STEP inh 7 and Scp1 inh -8.
`CNC(=S)N/N=C/c1ccc(-c2ccc(C(=O)O)cc2)o1` gave Rpn11 block 10, LMPTP inh 2, DNMT1 block 13, STEP inh 4 and Scp1 inh 52*.
`CN=c1scc(-c2ccccc2F)n1/N=C/c1ccc(O)c(O)c1O` gave Rpn11 block -13, LMPTP inh 57*, DNMT1 block -10, STEP inh 8 and Scp1 inh 22.
For CN1CCN(C2=C(Cl)C(=O)c3ccccc3C2=O)CC1 the results were Rpn11 block -14, LMPTP inh 28, DNMT1 block 87*, STEP inh 6 and Scp1 inh -8.

Compound activity deposited in PubChem by Sanford-Burnham Center for Chemical Genomics.
